Blank lines part the entries; values can stand above or below the molecule they belong to.
Tests used:
Mus musculus [1] = species on record: Mus musculus; experiment: Tissue distribution expressed as percentage injected dose per gram of tissue in normal mice heart after 4 hour; format: ADME, organism-based; conditions: in vivo
In short: (§1)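 Normal BALB/c mice, 26–29 g, given 4 μCi of the nca 18F tracer via tail vein. Groups killed with halothane at 1, 2 or 4 h post-injection. Tissues washed in saline, blot-dried, weighed and γ-counted for ¹⁸F. Values are mean ± SD as % ID/g; n = 10 at 1 and 2 h, n = 5 at 4 h.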

Mus musculus [2] = species on record: Mus musculus; experiment: tissue distribution expressed as percentage injected dose per gram of tissue in normal mice heart after 1 hour; format: ADME, organism-based; conditions: in vivo
Mus musculus [3] = species on record: Mus musculus; experiment: Tissue distribution expressed as percentage injected dose per gram of tissue in normal mice adrenals after 1 hour; format: ADME, organism-based, Adrenal gland; conditions: in vivo; in short: as §1
Mus musculus [4] = species on record: Mus musculus; experiment: Tissue distribution expressed as percentage injected dose per gram of tissue in normal mice adrenals after 4 hour; format: ADME, organism-based, Adrenal gland; conditions: in vivo; in short: as §1
Mus musculus [5] = species on record: Mus musculus; experiment: Tissue distribution expressed as percentage injected dose per gram of tissue in normal mice kidney after 4 hour; format: ADME, organism-based; conditions: in vivo; in short: as §1
Mus musculus [6] = species on record: Mus musculus; experiment: Tissue distribution expressed as percentage injected dose per gram of tissue in normal mice large intestine after 1 hour; format: ADME, organism-based; conditions: in vivo; in short: as §1
Mus musculus [7] = species on record: Mus musculus; experiment: Tissue distribution expressed as percentage injected dose per gram of tissue in normal mice large intestine after 2 hour; format: ADME, organism-based; conditions: in vivo; in short: as §1
Mus musculus [8] = species on record: Mus musculus; experiment: Tissue distribution expressed as percentage injected dose per gram of tissue in normal mice large intestine after 4 hour; format: ADME, organism-based; conditions: in vivo; in short: as §1
Mus musculus [9] = species on record: Mus musculus; experiment: Tissue distribution expressed as percentage injected dose per gram of tissue in normal mice liver after 1 hour; format: ADME, organism-based; conditions: in vivo; in short: as §1
Mus musculus [10] = species on record: Mus musculus; experiment: Tissue distribution expressed as percentage injected dose per gram of tissue in normal mice bone after 2 hour; format: ADME, organism-based, Bone element; conditions: in vivo; in short: as §1
Mus musculus [11] = species on record: Mus musculus; experiment: Tissue distribution expressed as percentage injected dose per gram of tissue in normal mice bone after 4 hour; format: ADME, organism-based, Bone element; conditions: in vivo; in short: as §1
Mus musculus [12] = species on record: Mus musculus; experiment: Tissue distribution expressed as percentage injected dose per gram of tissue in normal mice brain after 1 hour; format: ADME, organism-based; conditions: in vivo; in short: as §1
Mus musculus [13] = species on record: Mus musculus; experiment: Tissue distribution expressed as percentage injected dose per gram of tissue in normal mice brain after 2 hour; format: ADME, organism-based; conditions: in vivo; in short: as §1
Mus musculus [14] = species on record: Mus musculus; experiment: Tissue distribution expressed as percentage injected dose per gram of tissue in normal mice brain after 4 hour; format: ADME, organism-based; conditions: in vivo; in short: as §1
Mus musculus [15] = species on record: Mus musculus; experiment: Tissue distribution expressed as percentage injected dose per gram of tissue in normal mice heart after 1 hour; format: ADME, organism-based; conditions: in vivo; in short: as §1
Mus musculus [16] = species on record: Mus musculus; experiment: Tissue distribution expressed as percentage injected dose per gram of tissue in normal mice heart after 2 hour; format: ADME, organism-based; conditions: in vivo; in short: as §1
Mus musculus [17] = species on record: Mus musculus; experiment: Tissue distribution expressed as percentage injected dose per gram of tissue in normal mice liver after 2 hour; format: ADME, organism-based; conditions: in vivo; in short: as §1
Mus musculus [18] = species on record: Mus musculus; experiment: Tissue distribution expressed as percentage injected dose per gram of tissue in normal mice liver after 4 hour; format: ADME, organism-based; conditions: in vivo; in short: as §1
Mus musculus [19] = species on record: Mus musculus; experiment: Tissue distribution expressed as percentage injected dose per gram of tissue in normal mice lungs after 1 hour; format: ADME, organism-based, Lung; conditions: in vivo; in short: as §1
Mus musculus [20] = species on record: Mus musculus; experiment: Tissue distribution expressed as percentage injected dose per gram of tissue in normal mice lungs after 2 hour; format: ADME, organism-based, Lung; conditions: in vivo; in short: as §1
Mus musculus [21] = species on record: Mus musculus; experiment: Tissue distribution expressed as percentage injected dose per gram of tissue in normal mice lungs after 4 hour; format: ADME, organism-based, Lung; conditions: in vivo; in short: as §1
Mus musculus [22] = species on record: Mus musculus; experiment: Tissue distribution expressed as percentage injected dose per gram of tissue in normal mice muscle after 1 hour; format: ADME, organism-based; conditions: in vivo; in short: as §1
Mus musculus [23] = species on record: Mus musculus; experiment: Tissue distribution expressed as percentage injected dose per gram of tissue in normal mice muscle after 2 hour; format: ADME, organism-based; conditions: in vivo; in short: as §1
Mus musculus [24] = species on record: Mus musculus; experiment: Tissue distribution expressed as percentage injected dose per gram of tissue in normal mice muscle after 4 hour; format: ADME, organism-based; conditions: in vivo; in short: as §1
Mus musculus [25] = species on record: Mus musculus; experiment: Tissue distribution expressed as percentage injected dose per gram of tissue in normal mice small intestine after 1 hour; format: ADME, organism-based; conditions: in vivo; in short: as §1
Mus musculus [26] = species on record: Mus musculus; experiment: Tissue distribution expressed as percentage injected dose per gram of tissue in normal mice small intestine after 2 hour; format: ADME, organism-based; conditions: in vivo; in short: as §1
Mus musculus [27] = species on record: Mus musculus; experiment: Tissue distribution expressed as percentage injected dose per gram of tissue in normal mice small intestine after 4 hour; format: ADME, organism-based; conditions: in vivo; in short: as §1
Mus musculus [28] = species on record: Mus musculus; experiment: Tissue distribution expressed as percentage injected dose per gram of tissue in normal mice spleen after 1 hour; format: ADME, organism-based; conditions: in vivo; in short: as §1
Mus musculus [29] = species on record: Mus musculus; experiment: Tissue distribution expressed as percentage injected dose per gram of tissue in normal mice spleen after 2 hour; format: ADME, organism-based; conditions: in vivo; in short: as §1
Mus musculus [30] = species on record: Mus musculus; experiment: Tissue distribution expressed as percentage injected dose per gram of tissue in normal mice spleen after 4 hour; format: ADME, organism-based; conditions: in vivo; in short: as §1
Mus musculus [31] = species on record: Mus musculus; experiment: Tissue distribution expressed as percentage injected dose per gram of tissue in normal mice stomach after 1 hour; format: ADME, organism-based; conditions: in vivo; in short: as §1
Mus musculus [32] = species on record: Mus musculus; experiment: Tissue distribution expressed as percentage injected dose per gram of tissue in normal mice stomach after 2 hour; format: ADME, organism-based; conditions: in vivo; in short: as §1
Mus musculus [33] = species on record: Mus musculus; experiment: Tissue distribution expressed as percentage injected dose per gram of tissue in normal mice stomach after 4 hour; format: ADME, organism-based; conditions: in vivo; in short: as §1
Mus musculus [34] = species on record: Mus musculus; experiment: Tissue distribution expressed as percentage injected dose per gram of tissue in normal mice thyroid after 1 hour; format: ADME, organism-based, Thyroid gland; conditions: in vivo; in short: as §1
Mus musculus [35] = species on record: Mus musculus; experiment: Tissue distribution expressed as percentage injected dose per gram of tissue in normal mice thyroid after 2 hour; format: ADME, organism-based, Thyroid gland; conditions: in vivo; in short: as §1
Mus musculus [36] = species on record: Mus musculus; experiment: Tissue distribution expressed as percentage injected dose per gram of tissue in normal mice thyroid after 4 hour; format: ADME, organism-based, Thyroid gland; conditions: in vivo; in short: as §1
Mus musculus [37] = species on record: Mus musculus; experiment: Tissue distribution expressed as percentage injected dose per gram of tissue in normal mice kidney after 2 hour; format: ADME, organism-based; conditions: in vivo; in short: as §1
Mus musculus [38] = species on record: Mus musculus; experiment: Tissue distribution expressed as percentage injected dose per gram of tissue in normal mice adrenals after 2 hour; format: ADME, organism-based, Adrenal gland; conditions: in vivo; in short: as §1
Mus musculus [39] = species on record: Mus musculus; experiment: Tissue distribution expressed as percentage injected dose per gram of tissue in normal mice blood after 1 hour; format: ADME, organism-based; conditions: in vivo; in short: as §1
Mus musculus [40] = species on record: Mus musculus; experiment: Tissue distribution expressed as percentage injected dose per gram of tissue in normal mice blood after 2 hour; format: ADME, organism-based; conditions: in vivo; in short: as §1
Mus musculus [41] = species on record: Mus musculus; experiment: Tissue distribution expressed as percentage injected dose per gram of tissue in normal mice blood after 4 hour; format: ADME, organism-based; conditions: in vivo; in short: as §1
Mus musculus [42] = species on record: Mus musculus; experiment: Tissue distribution expressed as percentage injected dose per gram of tissue in normal mice bone after 1 hour; format: ADME, organism-based, Bone element; conditions: in vivo; in short: as §1
SK-N-SH = experiment: The compound was tested for the concentration of inhibition by unlabelled analogues to SK-N-SH human neuroblastoma cells; format: functional, cell-based
In short: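 SK-N-SH neuroblastoma cells, 4 × 10⁵/well, with about 1 μCi 18F-labelled tracer or 0.1 μCi nca [¹²⁵I]MIBG plus graded concentrations of unlabelled benzylguanidines, in triplicate; 2 h at 37 °C. Nonspecific binding: 1 μM desipramine preincubation, 30 min. Cells washed twice in PBS, lysed in 0.5 N NaOH, γ-counted. Specific binding as % of control plotted against inhibitor concentration.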

Mus musculus [43] = species on record: Mus musculus; experiment: Tissue distribution expressed as percentage injected dose per gram of tissue in normal mice kidney after 1 hour; format: ADME, organism-based; conditions: in vivo; in short: as §1

ID/g (Mus musculus [1]): 5.9%
ID/g (Mus musculus [2]): 9.7%
ID/g (Mus musculus [3]): 15.3%
ID/g (Mus musculus [4]): 20.3%
SMILES: N=C(N)NCc1ccc(F)cc1

ID/g (Mus musculus [5]): 1.9%
ID/g (Mus musculus [6]): 3.8%
ID/g (Mus musculus [7]): 4.5%
ID/g (Mus musculus [8]): 3.8%
ID/g (Mus musculus [9]): 10.5%
ID/g (Mus musculus [10]): 0.9%
ID/g (Mus musculus [11]): 0.7%
ID/g (Mus musculus [12]): 0.1%
ID/g (Mus musculus [13]): 0.1%
ID/g (Mus musculus [14]): 0.2%
ID/g (Mus musculus [15]): 18.2%
ID/g (Mus musculus [16]): 19.5%
ID/g (Mus musculus [1]): 18.3%
ID/g (Mus musculus [17]): 9.2%
ID/g (Mus musculus [18]): 6.8%
ID/g (Mus musculus [19]): 9.7%
ID/g (Mus musculus [20]): 5.5%
ID/g (Mus musculus [21]): 4%
ID/g (Mus musculus [22]): 1.7%
ID/g (Mus musculus [23]): 1.7%
ID/g (Mus musculus [24]): 1.5%
ID/g (Mus musculus [25]): 5.5%
ID/g (Mus musculus [26]): 4.3%
ID/g (Mus musculus [27]): 3%
ID/g (Mus musculus [28]): 3.8%
ID/g (Mus musculus [29]): 3.7%
ID/g (Mus musculus [30]): 3.2%
ID/g (Mus musculus [31]): 3%
ID/g (Mus musculus [32]): 2.4%
ID/g (Mus musculus [33]): 1.9%
ID/g (Mus musculus [34]): 1.8%
ID/g (Mus musculus [35]): 1.9%
ID/g (Mus musculus [36]): 1.5%
ID/g (Mus musculus [37]): 2.3%
ID/g (Mus musculus [3]): 21.3%
ID/g (Mus musculus [38]): 19.2%
ID/g (Mus musculus [4]): 19.7%
ID/g (Mus musculus [39]): 0.9%
ID/g (Mus musculus [40]): 0.7%
ID/g (Mus musculus [41]): 0.4%
ID/g (Mus musculus [42]): 1.1%
IC50 (SK-N-SH; Homo sapiens, SK-N-SH): 200 nM
IC50 (SK-N-SH; sk-n-sh): 200 nM
ID/g (Mus musculus [43]): 2.6%
SMILES: N=C(N)NCc1ccc(F)c(I)c1

ID/g (Mus musculus [15]): 21%
ID/g (Mus musculus [1]): 10.5%
ID/g (Mus musculus [3]): 13.9%
ID/g (Mus musculus [4]): 23.8%
SMILES: N=C(N)NCc1cccc(F)c1 [M-FLUOROBENZYLGUANIDINE]
